Data from ChEMBL document CHEMBL4052795, “Synthesis and evaluation of modified chalcone based p53 stabilizing agents” (2017).
The source made the active and inactive calls. No cut-off for these calls is given here.

Columns and labels:
[1] = tested on: HCT-116; assay: Antiproliferative activity against human HCT116 cells at 25 uM after 3 days by SRB assay relative to control; format: functional; details: HCT-116, 72 h
[2] = tested on: HCT-116; assay: Antiproliferative activity against human HCT116 cells at 50 uM after 3 days by SRB assay relative to control; format: functional; details: HCT-116, 72 h
[3] = tested on: HCT-116; assay: Antiproliferative activity against human HCT116 cells assessed as growth inhibition after 3 days by SRB assay; format: functional; details: HCT-116, 72 h
Summary of the method: (§1)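 Cells treated in duplicate in 96-well format with three-fold serial dilutions from 50 µM; DMSO solvent control, Nutlin-3 positive control. Sulforhodamine B staining after 3 days; GI50 derived from dilution series.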

[4] = tested on: CAL-51; assay: Antiproliferative activity against human CAL51 cells assessed as growth inhibition after 3 days by SRB assay; format: functional; details: CAL-51, 72 h; summary of the method: as §1
[5] = molecular target: Cellular tumor antigen p53 (Homo sapiens) (UniProt P04637); assay: Induction of p53 stabilization in human HCT116 cells assessed as ratio of p53 expression levels to GAPDH expression levels at 6.25 uM after 4 hrs by immunoblot analysis; format: cell-based
Chain of Cellular tumor antigen p53 (Homo sapiens) (P04637 whole entry, looked up): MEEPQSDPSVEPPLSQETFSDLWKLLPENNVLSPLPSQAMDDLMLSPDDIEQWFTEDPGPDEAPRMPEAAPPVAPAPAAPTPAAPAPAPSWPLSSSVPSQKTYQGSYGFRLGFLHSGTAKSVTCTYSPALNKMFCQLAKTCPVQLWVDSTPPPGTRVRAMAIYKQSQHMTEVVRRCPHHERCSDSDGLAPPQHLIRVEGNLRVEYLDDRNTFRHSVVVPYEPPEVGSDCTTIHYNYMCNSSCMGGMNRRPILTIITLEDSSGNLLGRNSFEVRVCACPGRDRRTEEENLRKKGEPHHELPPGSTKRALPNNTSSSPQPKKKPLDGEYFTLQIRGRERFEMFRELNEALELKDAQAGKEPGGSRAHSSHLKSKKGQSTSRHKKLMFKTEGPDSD
Summary of the method: (§2)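 HCT116 treated with 6.25, 12.5 or 25 µM for 4 or 8 h; 10 µM Nutlin-3 positive control, DMSO solvent control. Lysates immunoblotted for p53 and GAPDH; band densities quantified, p53 normalized to GAPDH and expressed as fold change versus DMSO.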

[6] = molecular target: Cellular tumor antigen p53 (Homo sapiens) (UniProt P04637); assay: Induction of p53 stabilization in human HCT116 cells assessed as ratio of p53 expression levels to GAPDH expression levels at 12.5 uM after 4 hrs by immunoblot analysis; format: cell-based; summary of the method: as §2
[7] = molecular target: Cellular tumor antigen p53 (Homo sapiens) (UniProt P04637); assay: Induction of p53 stabilization in human HCT116 cells assessed as ratio of p53 expression levels to GAPDH expression levels at 25 uM after 4 hrs by immunoblot analysis; format: cell-based; summary of the method: as §2
[8] = molecular target: Cellular tumor antigen p53 (Homo sapiens) (UniProt P04637); assay: Induction of p53 stabilization in human HCT116 cells assessed as ratio of p53 expression levels to GAPDH expression levels at 6.25 uM after 8 hrs by immunoblot analysis; format: cell-based; summary of the method: as §2
[9] = molecular target: Cellular tumor antigen p53 (Homo sapiens) (UniProt P04637); assay: Induction of p53 stabilization in human HCT116 cells assessed as ratio of p53 expression levels to GAPDH expression levels at 12.5 uM after 8 hrs by immunoblot analysis; format: cell-based; summary of the method: as §2
[10] = molecular target: Cellular tumor antigen p53 (Homo sapiens) (UniProt P04637); assay: Induction of p53 stabilization in human HCT116 cells assessed as ratio of p53 expression levels to GAPDH expression levels at 25 uM after 8 hrs by immunoblot analysis; format: cell-based; summary of the method: as §2
[11] = molecular target: Cellular tumor antigen p53 (Homo sapiens) (UniProt P04637); assay: Induction of p53 stabilization in human HCT116 cells assessed as ratio of p53 expression levels to GAPDH expression levels after 8 hrs by immunoblot analysis; format: cell-based; summary of the method: as §2
[12] = molecular target: Cellular tumor antigen p53 (Homo sapiens) (UniProt P04637); assay: Induction of p53 stabilization in human HCT116 cells assessed as ratio of p53 expression levels to GAPDH expression levels after 4 hrs by immunoblot analysis; format: cell-based; summary of the method: as §2
[13] = molecular target: Cellular tumor antigen p53 (Homo sapiens) (UniProt P04637); assay: Induction of p53 stabilization in human HCT116 cells assessed as increase in p53 expression levels at 12.5 uM measured up to 90 mins in presence of varying concentrations of cycloheximide by immunoblot analysis; format: cell-based
Summary of the method: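 Cycloheximide chase in HCT116: cells given cycloheximide with or without 12.5 µM compound, samples collected at timed points; immunoblot for p53 and alpha-tubulin, p53 normalized to alpha-tubulin.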

[14] = molecular target: Cellular tumor antigen p53 (Homo sapiens) (UniProt P04637); assay: Induction of p53 stabilization in human HCT116 cells assessed as increase in p53 expression levels at 6.25 to 25 uM after 4 hrs by immunoblot analysis; format: cell-based; summary of the method: as §2
[15] = molecular target: Cellular tumor antigen p53 (Homo sapiens) (UniProt P04637); assay: Induction of p53 stabilization in human HCT116 cells assessed as increase in p53 expression levels at 6.25 to 25 uM after 8 hrs by immunoblot analysis; format: cell-based; summary of the method: as §2

Row | SMILES | inhibition at 25 µM [1] [%] | inhibition at 50 µM [2] [%] | GI50 [3] [µM] | GI50 [4] [µM] | other results
1 | COc1cc(/C=C/C(=O)c2ccccc2)cc(OC)c1OC | 99.4 | 99.7 | 0.473 | 0.78 | 
2 | O=C(/C=C/c1ccc(Cl)cc1)c1ccccc1 [4-CHLORO CHALCONE] | 97.5 | 100 | 16.5 | 5.85 | Ratio [5]: 1.24; Ratio [6]: 3.1; Ratio [7]: 3.62; Ratio [8]: 1.38; Ratio [9]: 1.15; Ratio [10]: 1.76; Activity [11]: Dose-dependent effect; Activity [12]: Dose-dependent effect
3 | O=C(/C=C/c1ccccc1)c1ccccc1 [CHALCONE] | 100 | 97.5 | 3.96 | 1.85 | 
4 | COc1cccc(/C=C/C(=O)c2ccc(OCc3ccccc3)cc2)c1 | 35.4 | 76 | 35.4 | 13.7 | 
5 | O=C(/C=C/c1ccccc1[N+](=O)[O-])c1ccccc1 | 100 | 100 | 7.69 | 2.59 | 
6 | O=C(/C=C/c1ccc([N+](=O)[O-])cc1)c1ccccc1 | 99.7 | 100 | 3.13 | 1.21 | 
7 | Cc1ccc(COc2ccc(C(=O)/C=C/c3ccc(F)cc3)cc2)cc1 |  | 15.4 | > 50 | > 50 | 
8 | COc1ccc(/C=C/C(=O)c2ccc(OCc3ccccc3)cc2)cc1 | 9.5 | 13.2 | 36.9 | > 50 | 
9 | Cc1ccc(COc2ccc(C(=O)/C=C/c3ccc(Cl)cc3)cc2)cc1 | 12.3 | 16.9 | > 50 | > 50 | 
10 | COc1ccc(C2=N[C@H](c3ccc(Cl)cc3)[C@H](c3ccc(Cl)cc3)N2C(=O)N2CCNC(=O)C2)c(OC(C)C)c1 |  |  | 1.52 |  | 
11 | COc1ccc(/C=C/C(=O)c2ccccc2)cc1 [4-METHOXY CHALCONE] | 100 | 99.7 | 3.86 | 2.69 | Ratio [5]: 1.11; Ratio [6]: 1.41; Ratio [7]: 1.53; Ratio [8]: 1.34; Ratio [9]: 1.2; Ratio [10]: 1.7; Activity [11]: Dose-dependent effect; Activity [12]: Dose-dependent effect; Activity [13]: Active
12 | O=C(/C=C/c1ccccc1Cl)c1ccc(OCc2ccccc2)cc1 | 54.5 | 99.7 | 14.9 | 7.1 | 
13 | COc1ccc(CCC(=O)c2ccccc2)cc1 |  |  | > 100 |  | Activity [14]: inactive; Activity [15]: inactive
14 | O=C(/C=C/c1ccc(F)cc1)c1ccc(OCc2ccccc2)cc1 |  |  | > 50 | > 50 | 
15 | COc1ccc(C(=O)/C=C/c2ccccc2)cc1 [4'-METHOXYCHALCONE] | 99.7 | 98.2 | 3.57 | 3.33 | 
16 | O=C(/C=C/c1ccc(Cl)cc1)c1ccc(OCc2ccccc2)cc1 | 0.3 |  | > 50 | > 50 | 
17 | O=C(/C=C/c1cccc([N+](=O)[O-])c1)c1ccccc1 | 100 | 99.7 | 4.47 | 1.08 | 
18 | Cc1ccc(COc2ccc(C(=O)/C=C/c3ccccc3)cc2)cc1 | 4 |  | > 50 | 43.2 | 
19 | O=C(/C=C/c1ccc(OCc2ccccc2)cc1)c1ccccc1 | 52.3 | 49.5 | > 50 | 24.7 | 
20 | O=C(/C=C/c1ccccc1)c1ccc(OCc2ccccc2)cc1 | 24.3 | 33.8 | > 50 | 28.9 | 
